Test results from ChEMBL document CHEMBL4513216, “Probing the Open Global Health Chemical Diversity Library for Multistage-Active Starting Points for Next-Generation Antimalarials” (ACS Infect Dis, 2020).

Assay: Toxicity liver stage against HepG2, at 10uM
Format: cell-based
Parameters: test concentration 10 uM, cell line HepG2-A16-CD81EGFP
Conditions: human, HepG2-A16-CD81EGFP cells; read-out: INHIBITION
Procedure, shortened: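 Uninfected HepG2-A16-CD81EGFP cells, 3 × 10^3 per well, 1536-well, plated on prespotted compound at 10 μM final, parasite-free screening media added to match infected plates; puromycin 10 μM positive, DMSO 0.5% negative; run in parallel with 48 h PbLuc assay at 37 °C, 5% CO2; viability by CellTiter-Glo luminescence, normalized to controls.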

Row | Compound | cytotoxicity at 10 µM
1 | COCCN1CCc2onc(C(c3ccccc3)c3ccccc3)c2C1 | -7.35%
2 | CCNC(=O)N(C)C(c1cccc(F)c1)c1ccccn1 (stereo unspecified) | -11.6%
3 | Cc1cnn(CCNCc2cccnc2)c1 | -0.265%
4 | COc1ccc(CNC(=O)N2CCN(C)[C@@H]3CS(=O)(=O)C[C@@H]32)cc1 | 8.64%
5 | CCN1Cc2cc(F)ccc2N(CC(O)C(F)(F)F)CCC1=O (stereo unspecified) | -3.4%
6 | CN(Cc1ccco1)C(=O)NCC(c1cccs1)N(C)C (stereo unspecified) | 4.38%
7 | O=C([C@H]1COC[C@H]2CN(C3CCCC3)C[C@H]21)N1CCCCO1 | -9.47%
8 | Cc1cnc(N2CCC3(CC2)CN(Cc2cccs2)CCO3)nc1 | 16.2%
9 | O=C(NCCN1CCOCC1)c1nc2ccccc2c(=O)[nH]1 | 11.3%
10 | CS(=O)(=O)c1ccc(CNC[C@H]2COCc3nc4ccccc4n32)cc1 | -1.28%
11 | O=C1CCC2(CCNCC2)CN1CCCNc1cccnc1 | -6.46%
12 | OC1CCN(c2ccnc3c(F)cc(Br)cc23)CC1 | 11.6%
13 | O=C(c1cscn1)N1C[C@@H]2[C@@H](C1)OCC(=O)N2CC1CCCC1 | -10.2%
14 | O=C(c1ccoc1)N1Cc2cnn(CC3CC3)c2C(COCC2CC2)C1 (stereo unspecified) | -6.98%
15 | O=C(Cn1cccn1)N1CCC(Cn2cc(-c3ccsc3)nn2)CC1 | -0.554%
16 | CCc1noc(CS(=O)(=O)CC(=O)N2c3ccccc3CC2C)n1 (stereo unspecified) | 7.07%
17 | c1cc(-c2cncc(C3CCNCC3)n2)n[nH]1 | 3.42%
18 | Cc1c(COC(C)C)cccc1NC(=O)N1CC[C@H](O)C1 | -11%
19 | CCOc1cc(NC(=O)N(C)Cc2ncnn2C)ccc1C | 13.4%
20 | O=C(c1ccncc1F)N1CCOC(c2cccc(O)c2)C1 (stereo unspecified) | -4.97%
21 | O=C(CCN1CCOCC1)N1CCC(Cc2ccc(CO)cc2)C1 (stereo unspecified) | -9.47%

Row | Compound | cytotoxicity at 10 µM
22 | O=C(NCCC1COc2ccccc2O1)c1ccc(N2CC(O)C2)nc1 (stereo unspecified) | 72.1%
23 | c1csc(COC[C@H]2CCC[C@]23CN(Cc2ccoc2)CCO3)n1 | -67.3%
24 | O=C(NCCOc1ccc2c(c1)OCO2)C1CC(=O)N(C2CC2)C1 (stereo unspecified) | -6.75%
25 | Cc1nc[nH]c1CN1C[C@H]2CC[C@@H](C1)N(C(=O)CCNS(C)(=O)=O)C2 | -10.4%
26 | CCOC1CC2(CCN(c3cnccn3)CC2)c2ccccc21 (stereo unspecified) | 5.54%
27 | c1cn2c(n1)CN(Cc1ccsc1)CC(Cn1cncn1)C2 (stereo unspecified) | -74.8%
28 | COc1cccc(N2CCN(C(=O)c3ccc(=O)n(C)c3)CC2)c1 | -7.81%
29 | CN(Cc1cccnc1)C1CC2(CCN(Cc3ccccn3)CC2)C1 | -84%
30 | CCOc1cccnc1C(=O)N1CCC(c2ccccc2OC)C1 (stereo unspecified) | 7.71%
31 | CCn1ccnc1CN1CCCC(N(C)CCc2ccccc2)C1 (stereo unspecified) | 2.88%
32 | CN(C)C1COC2(CCN(C(=O)c3cccnc3)CC2)C1 (stereo unspecified) | 3.53%
33 | CCn1ncc2c1C(COCC1CC1)N(Cc1cnn(C)c1)CC2 (stereo unspecified) | 8.98%
34 | O=C(CCCn1cccn1)N1C[C@@H](O)[C@H](Oc2cccc(F)c2)C1 | 5.75%
35 | CCOCCCn1c(NC(=O)c2cc(C)no2)nc2ccccc21 | -5.69%
36 | COc1cccc(CN2C[C@@H]3COC[C@]3(COCc3ccncc3)C2)c1 | 3.52%
37 | Cc1nc2cc(=O)[nH]n2c(C)c1CNC(=O)C(C)(C)c1ccccc1 | 1.1%
38 | Cc1cc(C)n(CC2CN(Cc3nc(C4CC4)no3)CCO2)n1 (stereo unspecified) | -5.13%
39 | COCC1CN(c2ccc(C)nn2)Cc2cnn(C)c21 (stereo unspecified) | 11.7%
40 | CC(C)(C)CN1CCCC12Cc1ccccc1CNC2=O (stereo unspecified) | 22.1%
41 | CN1CC(=O)N(c2ccccc2)CC12CCN(C(=O)CC1CC1)C2 (stereo unspecified) | 0.972%
42 | CC(C)C(=O)Nc1ccc2c(c1)ncn2CC(=O)NCCN(C)C | -9.1%

Row | Compound | cytotoxicity at 10 µM
43 | Cc1nc(CN2C(=O)C[C@H]3[C@H]2CCN3CC2CCOC2)cs1 (stereo partly specified) | -151%
44 | COc1cccc(-c2cc(CN)ccc2F)c1F | -12.4%
45 | CC(C(=O)NCc1cccc(N2CC=CC2)c1)n1cccn1 (stereo unspecified) | -5.07%
46 | Cc1ccccc1-n1c(C)cc(C(=O)N2CCn3c(C)nnc3C2)c1C | -8.51%
47 | Cc1nc(CC(=O)N2CCN(c3ccc(N(C)C)cc3)CC2)cs1 | 0.236%
48 | Cc1cc(Cl)ccc1C(=O)C1CCCN(Cc2cnc(N(C)C)s2)C1 (stereo unspecified) | -13.1%
49 | O=c1n(Cc2ccc(F)cc2)nc2ncccn12 | -8.18%
50 | Cc1cc(=O)[nH]c(-n2nc(C3CC3)cc2N)n1 | -4.84%
51 | CN1CCN(C(=O)c2cc(-c3ccco3)cs2)CC1 | 1.63%
52 | c1ccc2oc(CCCN3CCCC3c3noc(C4CC4)n3)nc2c1 (stereo unspecified) | -13.5%
53 | COc1ccc2c(C)c(C(=O)NC3CCCOC3)oc2c1 (stereo unspecified) | -7.28%
54 | Cc1ccoc1CNCc1nnc2n1CC(C(F)(F)F)CC2 (stereo unspecified) | 14.3%
55 | O=C(c1cccc(O)c1)N1CCC2(CCN2c2ncccn2)C1 (stereo unspecified) | -139%
56 | CN(C(=O)Cc1ccc(NC(=O)NC2CCC2)cc1)c1ccccc1 | -6.11%
57 | COC(=O)c1cc2c(OC)c(OC)c(OC)cc2[nH]1 | -0.555%
58 | COc1ccc(OC)c(CCNC(=O)CCC2CCCO2)c1 (stereo unspecified) | 2.34%
59 | Cc1[nH]/c(=N/C(=O)Cn2nc(N3CCOCC3)ccc2=O)sc1C | 1.81%
60 | CCc1ccccc1OCCN1CCC(NS(C)(=O)=O)CC1 | -20.4%
61 | O=C(O)[C@@H]1CN(C(=O)CSCC2CC2)C[C@H]1c1ccccn1 | 5.35%
62 | COCC[C@]1(O)CCN(CC(=O)NCc2ccccc2C)C[C@H]1C | -5.31%
63 | c1cncc(O[C@H]2COCCN(CC3CC3)C2)c1 | 3.38%

Row | Compound | cytotoxicity at 10 µM
64 | O=C(Nc1ccccc1F)N1CCN(Cc2noc(C3CC3)n2)CC1 | -0.144%
65 | COCC(=O)Nc1ccccc1Sc1c(C)n[nH]c1C | -10.2%
66 | CCCc1nnc(N2CCN(c3cccc(OC)c3)C(=O)C2)o1 | 9.52%
67 | Cc1cc(CNc2cccc(C(=O)N(C)c3ccccc3)c2)no1 | 2.95%
68 | O=C(NCc1ccccn1)[C@@H]1COC[C@H]2CNC[C@H]21 | 11.2%
69 | Cc1ccc(CN2CCNC(=O)C2CC(=O)N2CCSCC2)o1 (stereo unspecified) | 4.48%
70 | CSC(C)(C)CNC(=O)NCc1cccc(-n2cncn2)c1 | -14.4%
71 | CSc1nsc(NC(=O)N(C)Cc2ccc3c(c2)OCO3)n1 | -10.4%
72 | CCOc1c(F)cccc1C(=O)N(CC)C(C)c1ccncc1 (stereo unspecified) | 11%
73 | COCCC(=O)N1CCn2cc(CN3CCN(C)CC3)nc2C1 | -3.13%
74 | O=C(CCC1CCCC1)N1C[C@@H]2CC[C@H]1CN(Cc1ccncc1)C2 | -3.76%
75 | CCCn1cc(S(=O)(=O)N[C@H]2CN(CCO)C[C@@H]2C2CC2)cn1 | -11.3%
76 | Cc1c(C(=O)N2CCC3(CCC(=O)N(CCN(C)C)C3)CC2)ccn1C | -4.06%
77 | Cc1ccc(-n2cc(CN3CCOCC(CN(C)C)C3)cn2)cc1C (stereo unspecified) | -19.8%
78 | CC1CN(c2ncccc2C(=O)N[C@@H]2CCCc3ccccc32)CCN1 (stereo partly specified) | 10.7%
79 | O=C(CCn1ncc2c(Cl)cccc21)NCCCO | 7.63%
80 | Cn1ccnc1C(=O)N[C@@H]1CN(Cc2ccc(F)cc2)[C@@H]2CCCO[C@@H]21 | -111%
81 | Cc1noc(CN(C)CC2CCCN(CCc3ccc(Cl)cc3)C2)n1 (stereo unspecified) | 3.76%
